Activity calls are given as the source filed them. The calls are words filed in the database; no cut-off is given here.
Key:
HEK293 [1] = assay: Inhibition of TLR2 expression in human HEK293 cells stably transfected with TLR2 at 100 uM treated for 24 hrs measured after serum deprivation by Western blotting; format: functional, cell-based
Procedure, shortened: (§1)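 HEK293 and TLR2-stably-transfected HEK293 cells in RPMI-1640 with 10% heat-inactivated FBS, 37 °C, 5% CO2; compound at 0, 10 or 100 uM for 24 h, then serum deprivation for 0, 12 or 24 h. Equal cell numbers lysed in RIPA buffer, 12% SDS-PAGE, nitrocellulose, anti-TLR2 immunoblot with GAPDH antibody, chemiluminescent detection; mean ± SEM of three independent experiments.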

HEK293 [2] = assay: Inhibition of TLR2 expression in human HEK293 cells at 100 uM treated for 24 hrs measured after serum deprivation by Western blotting; format: functional, cell-based; procedure, shortened: as §1
HEK293 [3] = assay: Inhibition of TLR2 expression in human HEK293 cells at 10 uM treated for 24 hrs measured after serum deprivation by Western blotting; format: functional, cell-based; procedure, shortened: as §1
HEK293 [4] = assay: Inhibition of TLR2 expression in human HEK293 cells stably transfected with TLR2 at 10 uM treated for 24 hrs measured after serum deprivation by Western blotting; format: functional, cell-based; procedure, shortened: as §1
[5] = target: Toll-like receptor 2 (Homo sapiens) (UniProt O60603); assay: Inhibition of TLR2 in human HEK293 cells assessed as decrease in GSK3-beta phosphorylation level at 10 uM treated for 24 hrs measured after serum deprivation by Western blotting; format: cell-based
Procedure, shortened: (§2)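 Cells given 0, 10 or 100 uM for 24 h before 0, 12 or 24 h serum deprivation; HEK293 and TLR2/HEK293 lines cultured in RPMI-1640 plus 10% heat-inactivated FBS. Harvested cells lysed in RIPA buffer, 12% SDS-PAGE, nitrocellulose transfer, immunoblotted for phospho-GSK3beta and total GSK3beta, ECL read-out; mean ± SEM, three independent experiments.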

[6] = target: Toll-like receptor 2 (Homo sapiens) (UniProt O60603); assay: Inhibition of TLR2 in human HEK293 cells stably transfected with TLR2 assessed as decrease in GSK3-beta phosphorylation level at 100 uM treated for 24 hrs measured after serum deprivation by Western blotting; format: cell-based; procedure, shortened: as §2
[7] = target: Toll-like receptor 2 (Homo sapiens) (UniProt O60603); assay: Inhibition of TLR2-mediated apoptosis in human HEK293 cells stably transfected with TLR2 at 100 uM treated for 24 hrs measured after 24 hrs of serum deprivation by TUNEL assay; format: cell-based
Procedure, shortened: (§3)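 With or without 100 uM for 24 h, then serum deprivation 0, 12 or 24 h, in HEK293 or TLR2/HEK293 cells (RPMI-1640, 10% heat-inactivated FBS). Nucleosomal DNA fragmentation detected by in situ TUNEL kit; apoptotic and total cells counted in random fields to give percent apoptotic cells; mean ± SEM of three independent experiments.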

[8] = target: Toll-like receptor 2 (Homo sapiens) (UniProt O60603); assay: Inhibition of TLR2 in human HEK293 cells assessed as decrease in GSK3-beta phosphorylation level at 100 uM treated for 24 hrs measured after serum deprivation by Western blotting; format: cell-based; procedure, shortened: as §2
[9] = target: Toll-like receptor 2 (Homo sapiens) (UniProt O60603); assay: Inhibition of TLR2 in human HEK293 cells assessed as decrease in Akt phosphorylation level at Ser473 at 10 uM treated for 24 hrs measured after serum deprivation by Western blotting; format: cell-based
Procedure, shortened: (§4)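 Parental HEK293 or TLR2/HEK293 cells (RPMI-1640, 10% heat-inactivated FBS, 37 °C, 5% CO2) exposed to 0, 10 or 100 uM for 24 h, then serum-deprived 0, 12 or 24 h. RIPA lysates of equal cell numbers run on 12% SDS-PAGE; phospho-Akt (Ser473) and total Akt probed by Western blot, milk block, primary antibody overnight at 4 °C.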

[10] = Solubility in water; format: physicochemical; details: buffer
[11] = target: Toll-like receptor 2 (Homo sapiens) (UniProt O60603); assay: Inhibition of TLR2 in human HEK293 cells stably transfected with TLR2 assessed as decrease in Akt phosphorylation level at Ser473 at 10 uM treated for 24 hrs measured after serum deprivation by Western blotting; format: cell-based; procedure, shortened: as §4
Albumin = Albumin (Homo sapiens, UniProt P02768); assay: Binding affinity to human serum albumin; format: ADME; details: isolated protein
[12] = target: Toll-like receptor 2 (Homo sapiens) (UniProt O60603); assay: Inhibition of TLR2 in human HEK293 cells stably transfected with TLR2 assessed as decrease in GSK3-beta phosphorylation level at 10 uM treated for 24 hrs measured after serum deprivation by Western blotting; format: cell-based; procedure, shortened: as §2
[13] = target: Toll-like receptor 2 (Homo sapiens) (UniProt O60603); assay: Inhibition of TLR2 in human HEK293 cells stably transfected with TLR2 assessed as decrease in Akt phosphorylation level at Ser473 at 100 uM treated for 24 hrs measured after serum deprivation by Western blotting; format: cell-based; procedure, shortened: as §4
[14] = target: Toll-like receptor 2 (Homo sapiens) (UniProt O60603); assay: Inhibition of TLR2 in human HEK293 cells assessed as decrease in Akt phosphorylation level at Ser473 at 100 uM treated for 24 hrs measured after serum deprivation by Western blotting; format: cell-based; procedure, shortened: as §4
[15] = target: Toll-like receptor 2 (Homo sapiens) (UniProt O60603); assay: Inhibition of TLR2-mediated apoptosis in human HEK293 cells at 100 uM treated for 24 hrs measured after 12 hrs of serum deprivation by TUNEL assay; format: cell-based; procedure, shortened: as §3
[16] = target: Toll-like receptor 2 (Homo sapiens) (UniProt O60603); assay: Inhibition of TLR2-mediated apoptosis in human HEK293 cells at 100 uM treated for 24 hrs measured after 24 hrs of serum deprivation by TUNEL assay; format: cell-based; procedure, shortened: as §3
[17] = target: Toll-like receptor 2 (Homo sapiens) (UniProt O60603); assay: Inhibition of TLR2-mediated apoptosis in human HEK293 cells stably transfected with TLR2 at 100 uM treated for 24 hrs measured after 12 hrs of serum deprivation by TUNEL assay; format: cell-based; procedure, shortened: as §3

Sequence of Toll-like receptor 2 (Homo sapiens) (O60603 whole entry, the tested form may be a part): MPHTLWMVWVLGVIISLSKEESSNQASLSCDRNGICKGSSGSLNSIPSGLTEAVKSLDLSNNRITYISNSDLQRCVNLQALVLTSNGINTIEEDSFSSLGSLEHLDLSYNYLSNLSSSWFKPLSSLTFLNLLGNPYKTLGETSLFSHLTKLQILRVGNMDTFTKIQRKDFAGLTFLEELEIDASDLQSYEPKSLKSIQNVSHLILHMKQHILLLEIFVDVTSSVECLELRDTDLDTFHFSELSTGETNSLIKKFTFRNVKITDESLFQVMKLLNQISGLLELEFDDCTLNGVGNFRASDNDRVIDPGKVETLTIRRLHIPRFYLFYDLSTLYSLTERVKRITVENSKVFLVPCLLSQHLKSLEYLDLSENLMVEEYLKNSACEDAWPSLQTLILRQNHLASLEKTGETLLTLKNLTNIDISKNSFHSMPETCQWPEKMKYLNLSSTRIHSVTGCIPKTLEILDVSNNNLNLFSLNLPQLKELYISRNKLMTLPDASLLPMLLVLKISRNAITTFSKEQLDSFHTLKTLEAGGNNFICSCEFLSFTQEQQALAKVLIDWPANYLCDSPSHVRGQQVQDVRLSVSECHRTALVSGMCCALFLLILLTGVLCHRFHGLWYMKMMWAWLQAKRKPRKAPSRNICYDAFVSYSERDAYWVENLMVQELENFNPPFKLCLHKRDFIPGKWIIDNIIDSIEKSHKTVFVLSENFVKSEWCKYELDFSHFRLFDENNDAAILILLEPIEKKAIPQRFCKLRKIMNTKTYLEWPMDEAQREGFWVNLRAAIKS
Sequence of Albumin (P02768 whole entry): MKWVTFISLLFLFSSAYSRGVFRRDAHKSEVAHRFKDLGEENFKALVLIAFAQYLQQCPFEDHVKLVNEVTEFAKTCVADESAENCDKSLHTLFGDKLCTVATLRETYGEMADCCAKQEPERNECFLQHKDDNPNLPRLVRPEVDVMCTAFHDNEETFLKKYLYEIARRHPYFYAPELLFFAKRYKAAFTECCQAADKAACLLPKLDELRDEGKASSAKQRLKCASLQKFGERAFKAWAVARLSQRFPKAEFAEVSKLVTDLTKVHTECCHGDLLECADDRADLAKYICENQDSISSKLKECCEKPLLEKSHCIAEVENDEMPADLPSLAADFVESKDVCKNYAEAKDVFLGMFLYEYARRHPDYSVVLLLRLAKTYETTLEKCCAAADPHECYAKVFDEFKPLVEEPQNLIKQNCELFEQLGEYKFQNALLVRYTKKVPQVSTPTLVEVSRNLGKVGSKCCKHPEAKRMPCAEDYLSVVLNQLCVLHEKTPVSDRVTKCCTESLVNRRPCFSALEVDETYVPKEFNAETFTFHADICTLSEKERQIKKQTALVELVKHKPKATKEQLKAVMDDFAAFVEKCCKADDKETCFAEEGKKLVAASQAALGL

SMILES	inhibition (HEK293 [1])	inhibition (HEK293 [2])	inhibition (HEK293 [3])	inhibition (HEK293 [4])	Activity [5]	Activity [6]	inhibition [7] [%]	Activity [8]	Activity [9]	solubility [10]	Activity [11]	fold change (FC) (Albumin)	Activity [12]	Activity [13]	Activity [14]	inhibition [15] [%]	inhibition [16] [%]	inhibition [17] [%]
O=C(O)COc1ccc(/C=C/c2cc(O)cc(O)c2)cc1	inactive	inactive	inactive	inactive														
O=C(O)CCCCCOc1ccc(/C=C/c2cc(O)cc(O)c2)cc1 [RESVERATROL HEXANOIC ACID]	Active	Active	Active	Active	inactive	Active	49	inactive	inactive	Soluble	Active	40	Active	Active	inactive	11	25	20

Reference: ChEMBL document CHEMBL1152955, “Synthetic resveratrol aliphatic acid inhibits TLR2-mediated apoptosis and an involvement of Akt/GSK3beta pathway” (Bioorg Med Chem, 2009)
